Experimental data: the M2OR odorant receptor database

Target: T1, UniProt Q8VFP5
T1 sequence (whole entry): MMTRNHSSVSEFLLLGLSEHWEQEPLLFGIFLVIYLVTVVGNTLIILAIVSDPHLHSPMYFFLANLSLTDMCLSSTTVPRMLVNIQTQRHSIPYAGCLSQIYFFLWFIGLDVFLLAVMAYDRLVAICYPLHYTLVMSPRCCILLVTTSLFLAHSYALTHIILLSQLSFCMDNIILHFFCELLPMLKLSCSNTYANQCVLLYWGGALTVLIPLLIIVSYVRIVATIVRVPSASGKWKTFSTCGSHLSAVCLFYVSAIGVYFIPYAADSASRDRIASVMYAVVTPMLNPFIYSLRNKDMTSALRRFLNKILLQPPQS
Conditions: stereoisomer not certain
Procedure, shortened: (§1)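 Each receptor–molecule pair is labelled responsive or non-responsive (inactive) according to whether the original authors judged the measured signal statistically different from baseline. The data were taken from the main text and supplementary material of published papers and checked for typos and inconsistencies. Assay methods differed by source, with transient luciferase assays in mammalian cell lines being common.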

Odorant receptor agonist call, inactive:
CC12CCC(CC1=O)C2(C)C (configuration not stated), COc1cc(C(=O)O)ccc1O, CCCCCC=O, c1ccccc1, C=C(C)C1CCC(C)C(=O)C1 (configuration not stated), CCCCCCCCCO, CCCCC(C)=O, CCCCC(=O)CC, CCCCCCC(C)=O, CC(C)=CCCC(C)=CCO, CCCCCC1=C(C)CCC1=O, O=C1CCOc2ccccc21, C=CCOC(=O)CCCCCC, CC(=O)OCc1ccccc1, CCCCCCCO, O=C(c1ccccc1)c1ccccc1, CCCCCCCCCS, CC(C)=CCCC(C)CCO (configuration not stated), CCC(=O)C(=O)CC, CCCCCCCC(C)=O, CCCCCCCCCC(=O)[O-].[H+], CCCCCCCCS, CC(=O)OCC=C(C)C, CCOC(=O)C(C)C, CCCCOC=O, O=C1Cc2ccccc2O1, CCCCCOC(=O)CCCCC, CCCCCCOC(C)=O, CCCCCCCCCCO, CCC(=O)O, CC(=O)Oc1ccccc1, CCCC(=O)C(C)=O, CCCCCC(=O)CC

Target: T2, UniProt Q8VFZ6
T2 sequence (whole entry): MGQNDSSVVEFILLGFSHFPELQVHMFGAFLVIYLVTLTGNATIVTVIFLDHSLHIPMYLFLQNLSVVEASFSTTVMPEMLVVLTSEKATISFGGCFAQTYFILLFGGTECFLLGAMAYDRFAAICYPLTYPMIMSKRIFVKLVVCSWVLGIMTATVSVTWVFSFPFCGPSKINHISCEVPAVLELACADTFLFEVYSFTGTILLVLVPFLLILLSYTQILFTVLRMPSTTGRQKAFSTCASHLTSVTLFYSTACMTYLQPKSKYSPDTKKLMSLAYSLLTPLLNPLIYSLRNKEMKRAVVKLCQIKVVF
Conditions: stereoisomer not certain
Procedure, shortened: as §1

Odorant receptor agonist call, inactive:
CC12CCC(CC1=O)C2(C)C (configuration not stated), COc1cc(C(=O)O)ccc1O, CCCCCC=O, c1ccccc1, C=C(C)C1CCC(C)C(=O)C1 (configuration not stated), CCCCCCCCCO, CCCCC(C)=O, CCCCC(=O)CC, CCCCCCC(C)=O, CCCCCC1=C(C)CCC1=O, O=C1CCOc2ccccc21, C=CCOC(=O)CCCCCC, CC(=O)OCc1ccccc1, CCCCCCCO, O=C(c1ccccc1)c1ccccc1, CC(C)=CCCC(C)CCO (configuration not stated), CCC(=O)C(=O)CC, CCCCCCCC(C)=O, CCCCCCCCCC(=O)[O-].[H+], CCCCCCCCS, CC(=O)OCC=C(C)C, CCOC(=O)C(C)C, CCCCOC=O, O=C1Cc2ccccc2O1, CCCCCOC(=O)CCCCC, CCCCCCOC(C)=O, CCCCCCCCCCO, CCC(=O)O, CC(=O)Oc1ccccc1, CCCC(=O)C(C)=O, CCCCCC(=O)CC

Odorant receptor agonist call, active:
CC(C)=CCCC(C)=CCO, CCCCCCCCCS

Target: T3, UniProt Q8VG01
T3 sequence (whole entry): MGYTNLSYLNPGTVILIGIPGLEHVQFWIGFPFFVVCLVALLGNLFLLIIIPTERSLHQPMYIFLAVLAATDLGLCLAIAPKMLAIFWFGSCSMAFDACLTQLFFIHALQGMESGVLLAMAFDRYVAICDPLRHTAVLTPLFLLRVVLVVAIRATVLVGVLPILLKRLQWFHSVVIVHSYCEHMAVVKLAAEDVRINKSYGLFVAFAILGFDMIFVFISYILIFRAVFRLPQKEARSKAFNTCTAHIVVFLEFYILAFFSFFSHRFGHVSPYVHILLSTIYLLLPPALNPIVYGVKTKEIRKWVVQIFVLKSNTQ
Conditions: stereoisomer not certain
Procedure, shortened: as §1

Odorant receptor agonist call, inactive:
CC12CCC(CC1=O)C2(C)C (configuration not stated), COc1cc(C(=O)O)ccc1O, CCCCCC=O, c1ccccc1, C=C(C)C1CCC(C)C(=O)C1 (configuration not stated), CCCCCCCCCO, CCCCC(C)=O, CCCCC(=O)CC, CCCCCCC(C)=O, CC(C)=CCCC(C)=CCO, CCCCCC1=C(C)CCC1=O, O=C1CCOc2ccccc21, C=CCOC(=O)CCCCCC, CC(=O)OCc1ccccc1, CCCCCCCO, O=C(c1ccccc1)c1ccccc1, CCCCCCCCCS, CC(C)=CCCC(C)CCO (configuration not stated), CCC(=O)C(=O)CC, CCCCCCCC(C)=O, CCCCCCCCCC(=O)[O-].[H+], CCCCCCCCS, CC(=O)OCC=C(C)C, CCOC(=O)C(C)C, CCCCOC=O, O=C1Cc2ccccc2O1, CCCCCOC(=O)CCCCC, CCCCCCOC(C)=O, CCCCCCCCCCO, CCC(=O)O, CC(=O)Oc1ccccc1, CCCC(=O)C(C)=O, CCCCCC(=O)CC

Target: T4, UniProt Q8VG22
T4 sequence (whole entry): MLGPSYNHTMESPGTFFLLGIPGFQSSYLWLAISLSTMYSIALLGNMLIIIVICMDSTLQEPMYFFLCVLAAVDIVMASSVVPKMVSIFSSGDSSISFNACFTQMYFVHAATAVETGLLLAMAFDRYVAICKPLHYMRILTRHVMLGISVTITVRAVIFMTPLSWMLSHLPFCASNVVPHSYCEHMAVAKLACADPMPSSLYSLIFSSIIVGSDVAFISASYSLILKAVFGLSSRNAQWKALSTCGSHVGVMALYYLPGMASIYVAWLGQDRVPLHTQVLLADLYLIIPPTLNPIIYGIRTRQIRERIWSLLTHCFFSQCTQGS
Conditions: stereoisomer not certain
Procedure, shortened: as §1

Odorant receptor agonist call, inactive:
CC12CCC(CC1=O)C2(C)C (configuration not stated), COc1cc(C(=O)O)ccc1O, CCCCCC=O, c1ccccc1, CCCCCCCCCO, CCCCC(C)=O, CCCCC(=O)CC, CCCCCCC(C)=O, CC(C)=CCCC(C)=CCO, C=CCOC(=O)CCCCCC, O=C(c1ccccc1)c1ccccc1, CCCCCCCCCS, CC(C)=CCCC(C)CCO (configuration not stated), CCCCCCCC(C)=O, CCCCCCCCCC(=O)[O-].[H+], CCCCCCCCS, CC(=O)OCC=C(C)C, CCOC(=O)C(C)C, CCCCOC=O, CCCCCOC(=O)CCCCC, CCCCCCOC(C)=O, CCCCCCCCCCO, CCC(=O)O, CCCCCC(=O)CC

Odorant receptor agonist call, active:
C=C(C)C1CCC(C)C(=O)C1 (configuration not stated), CCCCCC1=C(C)CCC1=O, O=C1CCOc2ccccc21, CC(=O)OCc1ccccc1, CCCCCCCO, CCC(=O)C(=O)CC, O=C1Cc2ccccc2O1, CC(=O)Oc1ccccc1, CCCC(=O)C(C)=O
